# From ChEMBL document CHEMBL1143838, “Candida albicans and Candida dubliniensis respond differently to echinocandin antifungal agents in vitro” (2007)
# *1 amine or outer side, *2 acyl side, *3 side chain or, on linkers, in order; H or OH if unused. Where a SMILES comes first, the peptide text is derived from it. Bridges are numbered along the chain shown (N, C = ends). [ ]: non-standard residue; d: D form. The star is where a group is joined. hTyr(3S-OH,4S-OH,3'-OSO3H) = N[C@H](C(=O)O)[C@H](O)[C@@H](O)c1ccc(O)c(OS(=O)(=O)O)c1; Orn(4R-OH,5R-OH) = O=C([C@H](C[C@@H](O)[C@@H](O)N[*:3])N[*:1])[*:2]; Pro(3S-OH,4S-Me) = C[C@H]1CN[C@H](C(=O)O)[C@H]1O; X1 = CCCCCOc1ccc(-c2cc(-c3ccc(C(=O)*)cc3)no2)cc1; Gln(3R-OH) = NC(=O)C[C@@H](O)[C@H](N)C(=O)O; Hyp = O=C(O)[C@@H]1C[C@@H](O)CN1
# Columns and labels:
# Assay type in all cases: functional
# Candida albicans [1] = experiment: Antifungal activity against Candida albicans T32 after 24 hrs by EUCAST test
# Summary of the method: (§1)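 EUCAST broth microdilution with aqueous doubling dilutions of drug. Inoculum grown overnight at 30°C in NGY, then added to MOPS-buffered RPMI 1640 with 2% glucose at an initial 10^5 yeasts/ml. Incubated 35°C for 24 h. MICs taken from triplicate spectrophotometric dose-response data as 50% and 80% growth-reduction endpoints.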
# Candida albicans [2] = experiment: Antifungal activity against Candida albicans NR2 after 24 hrs by CLSI M27-A test
# Summary of the method: (§2)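 CLSI M27-A broth microdilution with aqueous doubling dilutions of drug. Inoculum grown overnight at 30°C in NGY medium, then added to MOPS-buffered RPMI 1640 at an initial 10^3 yeasts/ml. Incubated 35°C for 24 h. MIC read visually as the lowest concentration giving a marked decrease in visible growth; paradoxical or trailing growth noted.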
# Candida albicans [3] = experiment: Antifungal activity against Candida albicans NR2 after 24 hrs by EUCAST test; summary of the method: as §1
# Candida albicans [4] = experiment: Antifungal activity against Candida albicans SCS140136P after 24 hrs by CLSI M27-A test; summary of the method: as §2
# Candida albicans [5] = experiment: Antifungal activity against Candida albicans SCS140136P after 24 hrs by EUCAST test; summary of the method: as §1
# Candida albicans [6] = experiment: Antifungal activity against Candida albicans SCS67023C after 24 hrs by CLSI M27-A test; summary of the method: as §2
# Candida albicans [7] = experiment: Antifungal activity against Candida albicans SCS67023C after 24 hrs by EUCAST test; summary of the method: as §1
# Candida albicans [8] = experiment: Antifungal activity against Candida albicans SCS68858 after 24 hrs by EUCAST test; summary of the method: as §1
# Candida albicans [9] = experiment: Antifungal activity against Candida albicans AM2003/0083 after 24 hrs by EUCAST test; summary of the method: as §1
# Candida albicans [10] = experiment: Antifungal activity against Candida albicans B06-341 after 24 hrs by EUCAST test; summary of the method: as §1
# Candida albicans [11] = experiment: Antifungal activity against Candida albicans HK04M102095 after 24 hrs by EUCAST test; summary of the method: as §1
# Candida albicans [12] = experiment: Antifungal activity against Candida albicans NR3 after 24 hrs by EUCAST test; summary of the method: as §1
# Candida albicans [13] = experiment: Antifungal activity against Candida albicans NR4 after 24 hrs by CLSI M27-A test; summary of the method: as §2
# Candida albicans [14] = experiment: Antifungal activity against Candida albicans NR4 after 24 hrs by EUCAST test; summary of the method: as §1
# Candida albicans [15] = experiment: Antifungal activity against Candida albicans CAI4RI after 24 hrs by CLSI M27-A test; summary of the method: as §2
# Candida albicans [16] = experiment: Antifungal activity against Candida albicans CAI4RI after 24 hrs by EUCAST test; summary of the method: as §1
# Candida albicans [17] = experiment: Antifungal activity against Candida albicans T25 after 24 hrs by CLSI M27-A test; summary of the method: as §2
# Candida albicans [18] = experiment: Antifungal activity against Candida albicans T25 after 24 hrs by EUCAST test; summary of the method: as §1
# Candida dubliniensis [19] = experiment: Antifungal activity against Candida dubliniensis 75/043 after 24 hrs by EUCAST test; summary of the method: as §1
# Candida dubliniensis [20] = experiment: Antifungal activity against Candida dubliniensis 75/043 after 24 hrs by CLSI M27-A test; summary of the method: as §2
# Candida dubliniensis [21] = experiment: Antifungal activity against Candida dubliniensis AMCC after 24 hrs by CLSI M27-A test; summary of the method: as §2
# Candida dubliniensis [22] = experiment: Antifungal activity against Candida dubliniensis AMCC after 24 hrs by EUCAST test; summary of the method: as §1
# Candida dubliniensis [23] = experiment: Antifungal activity against Candida dubliniensis Leic952 after 24 hrs by EUCAST test
# Summary of the method: (§3)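 Yeasts were grown overnight at 30°C in NGY, then inoculated at 10^5 yeasts/ml initial concentration into MOPS-buffered RPMI 1640 with 2% glucose containing aqueous doubling dilutions of drug. Plates were held at 35°C for 24 h. MICs came from triplicate spectrophotometric dose-response data at 50% and 80% growth-reduction endpoints. Trailing meant a >100-fold gap between these endpoints; paradoxical meant regrowth ≥5% above the curve minimum.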
# Candida dubliniensis [24] = experiment: Antifungal activity against Candida dubliniensis SCS17154969-1 after 24 hrs by CLSI M27-A test
# Summary of the method: (§4)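 Broth microdilution with echinocandins as aqueous doubling dilutions. Yeasts were grown overnight at 30°C in NGY and seeded at 10^3 yeasts/ml initial concentration in MOPS-buffered RPMI 1640, then incubated at 35°C for 24 h. The MIC was read visually as the lowest concentration giving a marked decrease in visible growth; paradoxical or trailing growth was noted.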
# Candida dubliniensis [25] = experiment: Antifungal activity against Candida dubliniensis SCS17154969-1 after 24 hrs by EUCAST test; summary of the method: as §3
# Candida dubliniensis [26] = experiment: Antifungal activity against Candida dubliniensis SCS17154969-2 after 24 hrs by EUCAST test; summary of the method: as §3
# Candida dubliniensis [27] = experiment: Antifungal activity against Candida dubliniensis SCS65875C after 24 hrs by CLSI M27-A test; summary of the method: as §4
# Candida dubliniensis [28] = experiment: Antifungal activity against Candida dubliniensis ANSA 23a after 24 hrs by EUCAST test; summary of the method: as §3
# Candida dubliniensis [29] = experiment: Antifungal activity against Candida dubliniensis FS after 24 hrs by CLSI M27-A test; summary of the method: as §4
# Candida dubliniensis [30] = experiment: Antifungal activity against Candida dubliniensis FS after 24 hrs by EUCAST test; summary of the method: as §3
# Candida dubliniensis [31] = experiment: Antifungal activity against Candida dubliniensis IK after 24 hrs by CLSI M27-A test; summary of the method: as §4
# Candida dubliniensis [32] = experiment: Antifungal activity against Candida dubliniensis J931021 after 24 hrs by CLSI M27-A test; summary of the method: as §4
# Candida dubliniensis [33] = experiment: Antifungal activity against Candida dubliniensis J931021 after 24 hrs by EUCAST test; summary of the method: as §3
# Candida dubliniensis [34] = experiment: Antifungal activity against Candida dubliniensis KR after 24 hrs by CLSI M27-A test; summary of the method: as §4
# Candida dubliniensis [35] = experiment: Antifungal activity against Candida dubliniensis SCSBB417709 after 24 hrs by CLSI M27-A test; summary of the method: as §4
# Candida dubliniensis [36] = experiment: Antifungal activity against Candida dubliniensis ST after 24 hrs by CLSI M27-A test; summary of the method: as §4
# Candida dubliniensis [37] = experiment: Antifungal activity against Candida dubliniensis 90/033 after 24 hrs by CLSI M27-A test; summary of the method: as §2
Structure (SMILES),MIC50 (Candida albicans [1]) [µg/mL],MIC50 (Candida albicans [2]) [µg/mL],MIC50 (Candida albicans [3]) [µg/mL],MIC50 (Candida albicans [4]) [µg/mL],MIC50 (Candida albicans [5]) [µg/mL],MIC50 (Candida albicans [6]) [µg/mL],MIC50 (Candida albicans [7]) [µg/mL],MIC50 (Candida albicans [8]) [µg/mL],MIC50 (Candida albicans [9]) [µg/mL],MIC50 (Candida albicans [10]) [µg/mL],MIC50 (Candida albicans [11]) [µg/mL],MIC50 (Candida albicans [12]) [µg/mL],MIC50 (Candida albicans [13]) [µg/mL],MIC50 (Candida albicans [14]) [µg/mL],MIC50 (Candida albicans [15]) [µg/mL],MIC50 (Candida albicans [16]) [µg/mL],MIC50 (Candida albicans [17]) [µg/mL],MIC50 (Candida albicans [18]) [µg/mL],MIC50 (Candida dubliniensis [19]) [µg/mL],MIC50 (Candida dubliniensis [20]) [µg/mL],further results
CC[C@H](C)C[C@H](C)CCCCCCCCC(=O)N[C@H]1C[C@@H](O)[C@@H](NCCN)NC(=O)[C@@H]2[C@@H](O)CCN2C(=O)[C@H]([C@H](O)CCN)NC(=O)[C@H]([C@H](O)[C@@H](O)c2ccc(O)cc2)NC(=O)[C@@H]2C[C@@H](O)CN2C(=O)[C@H]([C@@H](C)O)NC1=O [CASPOFUNGIN],0.13,4,4,0.5,0.25,0.5,0.25,0.25,0.25,0.5,0.25,4,2,2,4,4,8,8,0.25,0.25,MIC50 (Candida dubliniensis [21]): 0.5 µg/mL; MIC50 (Candida dubliniensis [22]): 0.25 µg/mL; MIC50 (Candida dubliniensis [23]): 0.25 µg/mL; MIC50 (Candida dubliniensis [24]): 0.5 µg/mL; MIC50 (Candida dubliniensis [25]): 0.5 µg/mL; MIC50 (Candida dubliniensis [26]): 0.5 µg/mL; MIC50 (Candida dubliniensis [27]): 0.5 µg/mL; MIC50 (Candida dubliniensis [28]): 0.25 µg/mL; MIC50 (Candida dubliniensis [29]): 0.5 µg/mL; MIC50 (Candida dubliniensis [30]): 16 µg/mL; MIC50 (Candida dubliniensis [31]): 0.5 µg/mL; MIC50 (Candida dubliniensis [32]): 0.5 µg/mL; MIC50 (Candida dubliniensis [33]): 16 µg/mL; MIC50 (Candida dubliniensis [34]): 0.5 µg/mL; MIC50 (Candida dubliniensis [35]): 0.5 µg/mL; MIC50 (Candida dubliniensis [36]): 0.5 µg/mL
"CCCCCOc1ccc(-c2cc(-c3ccc(C(=O)N[C@H]4C[C@@H](O)[C@@H](O)NC(=O)[C@@H]5[C@@H](O)[C@@H](C)CN5C(=O)[C@H]([C@H](O)CC(N)=O)NC(=O)[C@H]([C@H](O)[C@@H](O)c5ccc(O)c(OS(=O)(=O)O)c5)NC(=O)[C@@H]5C[C@@H](O)CN5C(=O)[C@H]([C@@H](C)O)NC4=O)cc3)no2)cc1 [MICAFUNGIN] (X1-[Orn(4R-OH,5R-OH)]T[Hyp][hTyr(3S-OH,4S-OH,3'-OSO3H)][Gln(3R-OH)][Pro(3S-OH,4S-Me)]; lactam 1-C)",≤ 0.032,0.25,0.5,≤ 0.032,≤ 0.032,≤ 0.032,≤ 0.032,≤ 0.032,≤ 0.032,≤ 0.032,≤ 0.032,2,0.25,0.5,0.25,0.5,1,1,≤ 0.032,≤ 0.032,MIC50 (Candida dubliniensis [37]): ≤ 0.032 µg/mL; MIC50 (Candida dubliniensis [21]): ≤ 0.032 µg/mL; MIC50 (Candida dubliniensis [22]): ≤ 0.032 µg/mL; MIC50 (Candida dubliniensis [23]): 0.063 µg/mL; MIC50 (Candida dubliniensis [24]): ≤ 0.032 µg/mL; MIC50 (Candida dubliniensis [25]): 0.063 µg/mL; MIC50 (Candida dubliniensis [26]): 0.063 µg/mL; MIC50 (Candida dubliniensis [27]): ≤ 0.032 µg/mL; MIC50 (Candida dubliniensis [28]): ≤ 0.032 µg/mL; MIC50 (Candida dubliniensis [29]): ≤ 0.032 µg/mL; MIC50 (Candida dubliniensis [30]): 0.063 µg/mL; MIC50 (Candida dubliniensis [31]): ≤ 0.032 µg/mL; MIC50 (Candida dubliniensis [32]): ≤ 0.032 µg/mL; MIC50 (Candida dubliniensis [33]): 0.063 µg/mL; MIC50 (Candida dubliniensis [34]): ≤ 0.032 µg/mL; MIC50 (Candida dubliniensis [35]): ≤ 0.032 µg/mL; MIC50 (Candida dubliniensis [36]): ≤ 0.032 µg/mL
